# Variants at the floor of the assay were thinned out.
# B1: tRNA (parent)
# chain: GUUCCGUUGGCGUAAUGGUAACGCGUCUCCCUCCUAAGGAGAAGACUGCGGGUUCGAGUCCCGUACGGAACG
# Variants of: B1
# Assay: yeast fitness relative to wild type (ratio to wild type); higher = fitter; tRNA-Arg(CCU), competitive growth, 37 C, YPD
# In short: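 The tRNA-Arg(CCU) gene variants were made by chemical synthesis with a 3% per-site mutation rate at 69 sites and inserted at the native genomic locus of Saccharomyces cerevisiae. After pooling, the strains were competed in YPD at 37°C for 24 hours in six parallel replicates. Gene amplicons from the start population and each end population were read by 100-nucleotide paired-end sequencing, and Darwinian fitness relative to wild type was taken from genotype frequency changes. Genotypes needed ≥ 100 starting reads, and estimates < 0.5 were set to 0.5.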
row,Variant,yeast fitness
1,C4A A65G,0.946
2,C4A A65U,0.719
3,C4A G18C C33U U59A,≤ 0.5
4,U3G U59C,0.888
5,C4G A42G A45U C66U,0.659
6,C4A U19G U35C U53C,≤ 0.5
7,C4A A14G C24U U32G A43G A65U,≤ 0.5
8,C4A C27G C46U,0.636
9,C4G C11G C33G U47A,≤ 0.5
10,U3G U28A C33U A36G C66A,≤ 0.5
11,C4A C34G A70G,≤ 0.5
12,C4G C5U U8A G12A G48A,≤ 0.5
13,C4A C22A C55U,≤ 0.5
14,C4G C5G C29G,≤ 0.5
15,C4G A21U U54G,0.607
16,U3G G63A,0.849
17,C4A A21G C60G G67A,≤ 0.5
18,U3G U32C,0.86
19,C4G A21G U32A,0.672
20,C4A U13A G18A G52A C55G A69U,≤ 0.5
21,C4G A20U C46U,0.614
22,C4A G10A C31A,≤ 0.5
23,C4A U16A C30G C31U,≤ 0.5
24,C4A U13C G23C C34G A45G U53C U64A,0.675

row,Variant,yeast fitness
1,C4A C60U,0.825
2,C4A G6A G68A,≤ 0.5
3,C4A C5U C34U U64G,0.576
4,C4A G9A U13G C22U C61A A70C,≤ 0.5
5,C4A A14U A20C U28G A42G,≤ 0.5
6,C4G C11A C31U A40C,≤ 0.5
7,C4G A21G A45U C49U,≤ 0.5
8,C4A G63C,0.748
9,C4G C11G C55U C61A G67A,≤ 0.5
10,U3G U7C G18A C30G G41U C49G,≤ 0.5
11,C4G A36G G38A A40U,≤ 0.5
12,C4A C55G,0.55
13,C4A C55U,0.943
14,C4G A14G C31A,0.528
15,C4A C34A C62G,≤ 0.5
16,C4A G6A C30A A65G,≤ 0.5
17,C4A U13A G58C A69U,0.655
18,C4G C11A G17A A20G C27U A43U C49G C60U G68A,≤ 0.5
19,C4A C5U C22U C34A C49G,≤ 0.5
20,C4A A14C A21G C29A C34U A69U,≤ 0.5
21,C4A C29A,0.637
22,C4G A15G G17A C34A,≤ 0.5
23,C4A C11G C34U,≤ 0.5
24,C4G A14U A37U U53C A69U,≤ 0.5

row,Variant,yeast fitness
1,C4G A15G A20G G23A C34G G67A,≤ 0.5
2,C4A G51C,0.547
3,C4A U7A U8A U35C C60A,≤ 0.5
4,C4A C5U C30U A45G,0.516
5,U3G U8C C62U,0.525
6,C4G A20C U26G C33U G44C U59A,≤ 0.5
7,U3G U54G A57C,≤ 0.5
8,C4A U26A,0.683
9,C4A G44C G51A G58C U59A,≤ 0.5
10,C4A C31G C46U,0.677
11,C4A G9A C22A C27G,≤ 0.5
12,C4A C33G U47A,0.625
13,C4A C31G A40U A65U G68C,0.595
14,C4G C5G C11A G38A,≤ 0.5
15,C4A G23A A40C,≤ 0.5
16,C4A G9A G18C C22A A69C,≤ 0.5
17,U3G U16C G39C A45C C49G C62G,≤ 0.5
18,C4A C29G A37C U54A,≤ 0.5
19,C4G A14G U64C,≤ 0.5
20,C4G A14C G50C G56C,≤ 0.5
21,C4A C24G C30U A45G,0.523
22,C4A A15G G17A C33U G39C C55A G67C,≤ 0.5
23,C4A G17A G51C,≤ 0.5
24,C4G A14C G48C A69U A70G,≤ 0.5

row,Variant,yeast fitness
1,C4A U7A U8A C60A,≤ 0.5
2,U3G U19A G51A C66G,≤ 0.5
3,U3G U28C C62U,0.638
4,C4A U19C U35C G48A,≤ 0.5
5,U3G G6A U8C,≤ 0.5
6,C4G A21C C22A C27G C34U G56A G67C,≤ 0.5
7,C4A C33A C60A,≤ 0.5
8,C4G A15G G23A C34G G67A,0.556
9,C4A U19A A40U G48C,≤ 0.5
10,C4A U32C C46G C62A,≤ 0.5
11,C4A C5U C22U C34A C62U A70U,≤ 0.5
12,C4A C11A C33G A57C C61G,0.534
13,C4A C5A A20U,0.605
14,C4A A14G U64A A70C,≤ 0.5
15,C4G A37G A43G A69U,≤ 0.5
16,C4G A43C,0.853
17,C4A U8G A69U,≤ 0.5
18,C4A G17A C24G G63C,0.64
19,C4G C5U A43G,≤ 0.5
20,C4A C29U G67A A70U,≤ 0.5
21,C4A G10C A57U,≤ 0.5
22,C4G C5A C27A C61A,≤ 0.5
23,C4A A14U C34G C55U A65C,≤ 0.5
24,C4G C11G C55U C61A G68A,≤ 0.5

row,Variant,yeast fitness
1,C4A A36C A57G A65U,≤ 0.5
2,C4A C5U C29G C33U U59G A69C,0.533
3,C4A C46U C55U,≤ 0.5
4,C4A U16A A37G A69U,≤ 0.5
5,C4A C24G U32C C62U A69C,≤ 0.5
6,C4G C5A U16A G17A G50A,≤ 0.5
7,C4A C11U U32A G38C U47A U53G,0.56
8,C4A C5U C22U C34A A65U,≤ 0.5
9,C4G A20G G51C,0.66
10,C4A A15G C62U,0.594
11,C4A G10A A21G C22G A65G,≤ 0.5
12,C4G C5U A37U,≤ 0.5
13,U3G C33U A42G A57U C61A,≤ 0.5
14,C4A C11A U13C A70U,≤ 0.5
15,C4G A40U C66G,0.624
16,C4A C66A,0.569
17,C4A C5U C24U U53A A65G,≤ 0.5
18,C4A U7A U8G A45C A65G C66G,≤ 0.5
19,C4A U16G C30A,0.62
20,C4G A14U A20G A21C,0.55
21,C4A U16C C34U C61A,≤ 0.5
22,C4G A15C C30A A42C G56A A57U,≤ 0.5
23,C4A C11U A45U C66U,≤ 0.5
24,C4G C11G C31G G48A C55A C62A,≤ 0.5

row,Variant,yeast fitness
1,C4A G23A U28A,≤ 0.5
2,C4A C11A C33G,0.544
3,C4A U28G,0.681
4,C4A C46G C55G,≤ 0.5
5,C4A C49G G63C,0.9
6,C4A C11U A21U G23A,≤ 0.5
7,C4A U47C,0.773
8,C4G C11A A14U C22A C24G,≤ 0.5
9,C4A G17A C62A,≤ 0.5
10,C4A A14G A36U A57U,0.953
11,C4A A14U A20C U28G G58C C61A,≤ 0.5
12,C4A C31G A45G G50C,0.576
13,C4A G48C,0.749
14,C4A G12C,0.679
15,C4G A21G C31G C33G,≤ 0.5
16,C4A C5G A57U G68U,0.575
17,U3G U13C A14U C61G C62U,≤ 0.5
18,C4A C27G A42G U53A,≤ 0.5
19,C4A A20C C27U,0.636
20,C4A A36G C55A C61U,≤ 0.5
21,C4A C46G C61A,0.522
22,C4A C30G,0.661
23,C4A C30A,0.837
24,C4A A37C,0.707

row,Variant,yeast fitness
1,C4A U19G C30G,≤ 0.5
2,U3G G18A A65U,0.548
3,C4A C27G C31G,≤ 0.5
4,C4A A40U,0.94
5,C4A A40C,0.812
6,C4A U19G A70C,0.854
7,C4A U8A G12C U19C C30U,≤ 0.5
8,C4A A37U C55U,0.585
9,C4A A14U C34G A65U,≤ 0.5
10,C4A A20C C27U G50A,0.597
11,C4A A42U A69U,0.625
12,C4G C5A U28G,≤ 0.5
13,C4A G17U C46A,0.645
14,C4G C5G U8C G23C C29U A45U C60U C62U A70C,≤ 0.5
15,U3G G44A C66U,0.582
16,U3G U8C A15U G25A C49A,≤ 0.5
17,C4A U26A A36C C49G,0.583
18,C4A A45C G52A G67U,0.577
19,U3G U13G C30A C31A,≤ 0.5
20,C4A A20C C29A,≤ 0.5
21,C4A C22U A40G A43U C46G C49G C62U,0.527
22,C4A A14U A20C U28G G67A A70G,≤ 0.5
23,C4A U7C G41A C49A U54C,≤ 0.5
